According to ChEMBL document CHEMBL1955851, “Fatty acyl amide derivatives of doxorubicin: synthesis and in vitro anticancer activities” (Eur J Med Chem, 2011):
Active and inactive are the calls of the source. The calls are words filed in the database; no cut-off is given here.

How the values were obtained:
HT-29 = assay: Antiproliferative activity against human HT-29 cells assessed as growth inhibition at 1 uM after 120 hrs by spectrophotometry relative to control; assay type: functional; details: for inhibition of growth at 1 µM: HT-29, 120 h, read-out: GI
Method in brief: (§1)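 CellTiter 96 AQueous One (MTS) proliferation assay. Cells grown at 37 °C, 5% CO2, 10% FBS plus 1% penicillin-streptomycin. Medium was RPMI for CCRF-CEM and EMEM for MDA-MB-468, SK-OV-3 and HT-29. Compound at 1 μM in 4% DMSO, triplicate wells, incubated 24-120 h, then 1 h with reagent. A490 read. Survival % = (treated − medium)/(control − medium) × 100.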

CCRF-CEM [1] = assay: Antiproliferative activity against human CCRF-CEM cells assessed as growth inhibition at 1 uM after 24 to 96 hrs by spectrophotometry; assay type: functional, cell-based; method in brief: as §1
MDA-MB-468 [2] = assay: Antiproliferative activity against human MDA-MB-468 cells assessed as growth inhibition at 1 uM after 24 hrs by spectrophotometry; assay type: functional, cell-based; method in brief: as §1
SK-OV-3 [3] = assay: Antiproliferative activity against human SKOV3 cells assessed as growth inhibition at 1 uM after 24 to 96 hrs by spectrophotometry; assay type: functional, cell-based; method in brief: as §1
CCRF-CEM [4] = assay: Antiproliferative activity against human CCRF-CEM cells assessed as growth inhibition at 1 uM after 96 hrs by spectrophotometry relative to control; assay type: functional; details: read-out: GI; method in brief: as §1
SK-OV-3 [5] = assay: Antiproliferative activity against human SKOV3 cells assessed as growth inhibition at 1 uM after 96 hrs by spectrophotometry relative to control; assay type: functional; details: SK-OV-3, 96 h, read-out: GI; method in brief: as §1
MDA-MB-468 [6] = assay: Antiproliferative activity against human MDA-MB-468 cells assessed as growth inhibition at 1 uM after 96 hrs by spectrophotometry relative to control; assay type: functional; details: MDA-MB-468, 96 h, read-out: GI; method in brief: as §1
[7] = n-Octanol-water partition coefficient, log P of the compound by shake flask method; assay type: physicochemical
Method in brief: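 Shake-flask method. 100 µg of derivative partitioned between 300 µL 1-octanol and 300 µL distilled water, shaken 30 min, phases left to separate. Each phase quantified by UV spectroscopy against a standard spectrum. P = octanol/water concentration ratio, reported as Log P. Mean of three runs.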

Row | logP [7] | SMILES | growth inhibition (GI) (HT-29) | growth inhibition (GI) (CCRF-CEM [1]) | growth inhibition (GI) (MDA-MB-468 [2]) | growth inhibition (GI) (SK-OV-3 [3]) | inhibition of growth at 1 µM (HT-29) | inhibition of growth at 1 µM (CCRF-CEM [4]) | inhibition of growth at 1 µM (SK-OV-3 [5]) | inhibition of growth at 1 µM (MDA-MB-468 [6])
1 |  | CCCCCCCCCC(=O)N[C@H]1C[C@H](O[C@H]2C[C@](O)(C(=O)CO)Cc3c(O)c4c(c(O)c32)C(=O)c2c(OC)cccc2C4=O)O[C@@H](C)[C@H]1O | Active | inactive | inactive | Active |  |  |  | 
2 |  | CCCCCCCCCCCCCCCCCC(=O)N[C@H]1C[C@H](O[C@H]2C[C@](O)(C(=O)CO)Cc3c(O)c4c(c(O)c32)C(=O)c2c(OC)cccc2C4=O)O[C@@H](C)[C@H]1O | Active | inactive | inactive | Active |  |  |  | 
3 |  | CCCCCCCCCCCCCC(=O)N[C@H]1C[C@H](O[C@H]2C[C@](O)(C(=O)CO)Cc3c(O)c4c(c(O)c32)C(=O)c2c(OC)cccc2C4=O)O[C@@H](C)[C@H]1O |  |  | inactive |  | 41% | 27% | 50% | 31%
4 | 1.18 | COc1cccc2c1C(=O)c1c(O)c3c(c(O)c1C2=O)C[C@@](O)(C(=O)CO)C[C@@H]3O[C@H]1C[C@H](NC(C)=O)[C@H](O)[C@H](C)O1 | Active | inactive | inactive | Active |  |  |  | 
5 |  | CCCCCCCCCCCCCCCCCCCC(=O)N[C@H]1C[C@H](O[C@H]2C[C@](O)(C(=O)CO)Cc3c(O)c4c(c(O)c32)C(=O)c2c(OC)cccc2C4=O)O[C@@H](C)[C@H]1O | Active | inactive | inactive | Active |  |  |  | 
6 |  | CCCCCCCCCCCCCCCC(=O)N[C@H]1C[C@H](O[C@H]2C[C@](O)(C(=O)CO)Cc3c(O)c4c(c(O)c32)C(=O)c2c(OC)cccc2C4=O)O[C@@H](C)[C@H]1O | Active | inactive | inactive | Active |  |  |  | 
7 |  | CCCCCCCCCCCC(=O)N[C@H]1C[C@H](O[C@H]2C[C@](O)(C(=O)CO)Cc3c(O)c4c(c(O)c32)C(=O)c2c(OC)cccc2C4=O)O[C@@H](C)[C@H]1O |  | inactive | inactive |  | 64% |  | 58% | 38%
8 |  | CCCCCCCC(=O)N[C@H]1C[C@H](O[C@H]2C[C@](O)(C(=O)CO)Cc3c(O)c4c(c(O)c32)C(=O)c2c(OC)cccc2C4=O)O[C@@H](C)[C@H]1O | Active | inactive | inactive | Active |  |  |  | 
9 | 0.6 | COc1cccc2c1C(=O)c1c(O)c3c(c(O)c1C2=O)C[C@@](O)(C(=O)CO)C[C@@H]3O[C@H]1C[C@H](N)[C@H](O)[C@H](C)O1 [DOXORUBICIN] |  |  |  |  |  |  |  | 
10 |  | CCSCCCCCCCCCCCC(=O)N[C@H]1C[C@H](O[C@H]2C[C@](O)(C(=O)CO)Cc3c(O)c4c(c(O)c32)C(=O)c2c(OC)cccc2C4=O)O[C@@H](C)[C@H]1O |  | inactive | inactive |  |  |  |  | 
